Data: publication PMC2532710 (Nucleic Acids Research, 2008)

Key:
[1] = test system: fork substrate with only the lagging strand; experiment: 2-AP fluorescence quenching, lagging strand fork; format: binding
Method in brief: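 Substrates were annealed from oligos (boiled 5 min, slow-cooled), gel-purified on native 12% PAGE and quantified spectrophotometrically. After ≥10 min equilibration, emission was read at 330–430 nm (excitation 315 nm). Adenine-substituted spectra were subtracted, and fold decrease at 370 nm was taken versus no peptide.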

Holliday junction = experiment: 2-AP titration Kd, Holliday junction; format: binding; details: Kd ratio, n = 1
Method in brief: (§1)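 Each substrate carried 2-AP at strand 4, position 2 and was used at 0.1 μM in 20 mM Tris-HCl pH 7.8, 25 mM NaCl, 1 mM EDTA, 1.6% DMSO at 24°C. Peptide dimer added in 2-fold steps from 0.003125 μM, 3 min each. Excitation 315 nm, emission 330–430 nm. Adenine background subtracted, 365–375 nm averaged. Fc fitted by least squares to pooled 2–3 dilution series. Value given as Kd relative to HJ Kd.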

Oligo = experiment: 2-AP titration Kd, oligo; format: binding; details: Kd ratio, n = 1
Method in brief: as §1

human RAD54 protein = details: cited from earlier work

Which “fold decrease in 2-AP fluorescence at 370 nm” value (shortened to “fold decrease”) ([1]; Lag-1AP1 (central base), 0.05 μM dimer, 0.25:1) does the source give for (WRWYCR)2 (disulfide) here?
Its value is 1.0 fold.

And the “fold decrease” value ([1]; Lag-1AP1 (central base), 0.2 μM dimer, 1:1)?
Its value is 1.0 fold.

And the “fold decrease” value ([1]; Lag-1AP1 (central base), 0.8 μM dimer, 4:1)?
Its value is 1.3 fold.

And the “fold decrease” value ([1]; Lag-1AP1 (central base), 1.6 μM dimer, 8:1)?
The value was 2.0 fold.

And the “2-AP quenching” value ([1]; Lag-1AP1, 4- and 8-fold molar excess)?
The value was “quenched”.

And the “2-AP quenching” value ([1]; Lag-3AP2)?
Its value is “only very weak quenching”.

What about the “fold decrease” value ([1]; Lag-3AP2, 0.05 μM dimer, 0.25:1) of the same substance?
The value was 1.0 fold.

What about the “fold decrease” value ([1]; Lag-3AP2, 0.2 μM dimer, 1:1) of the same substance?
Its value is 1.0 fold.

What about the “fold decrease” value ([1]; Lag-4AP1 (central base), 0.05 μM dimer, 0.25:1) of the same substance?
The value was 1.0 fold.

What about the “fold decrease” value ([1]; Lag-4AP1 (central base), 0.8 μM dimer, 4:1) of the same substance?
Its value is 1.3 fold.

What about the “fold decrease” value ([1]; Lag-4AP1 (central base), 1.6 μM dimer, 8:1) of the same substance?
The value was 1.9 fold.

And the “2-AP quenching” value ([1]; Lag-4AP1 and Lag-4AP2)?
The value was “quenched strongly”.

What about the “fold decrease” value ([1]; Lag-4AP2 (central base), 0.05 μM dimer, 0.25:1) of the same substance?
The value was 1.0 fold.

And the “fold decrease” value ([1]; Lag-4AP2 (central base), 0.8 μM dimer, 4:1)?
Its value is 1.3 fold.

What about the “fold decrease” value ([1]; Lag-4AP2 (central base), 1.6 μM dimer, 8:1) of the same substance?
Its value is 1.6 fold.

What about the “fold decrease” value ([1]; Lag-4AP3, 0.05 μM dimer, 0.25:1) of the same substance?
The value was 1.0 fold.

What about the “fold decrease” value ([1]; Lag-4AP3, 0.2 μM dimer, 1:1) of the same substance?
The value was 1.0 fold.

What about the “fold decrease” value ([1]; Lag-4AP3, 0.8 μM dimer, 4:1) of the same substance?
The value was 1.2 fold.

And the “fold decrease” value ([1]; Lag-4AP3, 1.6 μM dimer, 8:1)?
The value was 1.3 fold.

What about the “2-AP quenching” value ([1]; Lag-4AP3 and Lag-4AP4) of the same substance?
Its value is “quenched relatively weakly”.

And the “fold decrease” value ([1]; Lag-4AP4, 0.05 μM dimer, 0.25:1)?
Its value is 1.0 fold.

What about the “fold decrease” value ([1]; Lag-4AP4, 0.2 μM dimer, 1:1) of the same substance?
The value was 1.0 fold.

What about the “fold decrease” value ([1]; Lag-4AP4, 1.6 μM dimer, 8:1) of the same substance?
The value was 1.0 fold.

And the “Fold reduced versus HJ” value (Holliday junction)?
The value was 1.

And the “Fold reduced versus HJ” value (Oligo)?
The value was 51.1.

What about the “inhibition of D-loop unwinding activity” value (human RAD54 protein) of the same substance?
The value was “inhibit the D-loop unwinding activity”.
